Results taken from ChEMBL document CHEMBL5126597, “Indazole MRL-871 interacts with PPARγ via a binding mode that induces partial agonism” (Bioorg Med Chem, 2022).
Activity calls are given as the source filed them. The rule behind the calls is not given here.

Experiments:
[1] = target: T1, Peroxisome proliferator-activated receptor gamma (Homo sapiens) (UniProt P37231); assay: Stabilization of PPARgamma LBD (unknown origin) assessed as change in melting temperature by differential scanning fluorimetry
T1 sequence (whole entry): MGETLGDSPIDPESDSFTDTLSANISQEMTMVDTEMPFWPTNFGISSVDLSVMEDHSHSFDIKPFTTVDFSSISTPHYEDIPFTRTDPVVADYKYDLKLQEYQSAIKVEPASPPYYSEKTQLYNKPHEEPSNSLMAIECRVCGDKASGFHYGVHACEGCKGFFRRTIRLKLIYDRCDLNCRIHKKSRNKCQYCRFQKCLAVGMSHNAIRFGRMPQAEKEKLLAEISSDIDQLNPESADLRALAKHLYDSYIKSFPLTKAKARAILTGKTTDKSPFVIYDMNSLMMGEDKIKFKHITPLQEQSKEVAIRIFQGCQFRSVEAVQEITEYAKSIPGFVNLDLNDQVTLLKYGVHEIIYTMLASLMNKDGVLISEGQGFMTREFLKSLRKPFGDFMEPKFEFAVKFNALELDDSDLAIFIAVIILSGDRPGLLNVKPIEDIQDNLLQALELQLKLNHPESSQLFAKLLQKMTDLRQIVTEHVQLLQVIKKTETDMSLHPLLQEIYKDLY

[2] = Stabilization of PPARgamma LBD (unknown origin)/FITC-labeled PGC-1alpha (unknown origin) protein-protein interaction assessed as dissociation constant by fluorescence anisotropy assay; parameters: species or system Homo sapiens
In short: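 Fluorescence anisotropy coactivator interaction assay: PPARγ LBD titrated to fluorophore-labelled PGC-1α peptide (10 nM) with DMSO or ligand at 10 µM. n = 3; representative data shown as mean ± s.d.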

[3] = target: T1, Peroxisome proliferator-activated receptor gamma (Homo sapiens); assay: Stabilization of PPARgamma LBD (unknown origin) assessed as change in melting temperature in presence of GW9662 by differential scanning fluorimetry
[4] = target: T1, Peroxisome proliferator-activated receptor gamma (Homo sapiens); assay: Stabilization of PPARgamma LBD (unknown origin) assessed as change in melting temperature in presence of SR16832 by differential scanning fluorimetry
[5] = target: T1, Peroxisome proliferator-activated receptor gamma (Homo sapiens); assay: Stabilization of PPARgamma LBD (unknown origin) assessed as melting temperature at 14 uM by differential scanning fluorimetry
In short: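 Differential scanning fluorimetry of PPARγ LBD (3.5 µM) with or without ligand at 14 µM (four equivalents) to obtain melting temperature. n ≥ 3, mean ± s.d.; with vs without compound compared by unpaired t-test.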

[6] = target: T1, Peroxisome proliferator-activated receptor gamma (Homo sapiens); assay: Binding affinity to PPARgamma LBD (unknown origin) assessed as increase in thermal stability by differential scanning fluorimetry; conditions: filed as partial agonist

Compound: COc1ccc2nccc(NC(=O)c3cc([N+](=O)[O-])ccc3Cl)c2c1
- ΔTm [1]: 4.4 °C

Compound: CN(CCOc1ccc(CC2SC(=O)NC2=O)cc1)c1ccccn1 (stereo not given) [ROSIGLITAZONE]
- Kd [2]: 370 nM
- ΔTm [3]: 0 °C
- ΔTm [4]: -0.1 °C

Compound: O=C(O)c1ccc(-c2nn(C(=O)c3c(Cl)cccc3C(F)(F)F)c3ccccc23)cc1
- Tm [5]: 50.2 °C
- Kd [2]: 710 nM
- Activity [6]: Active
- ΔTm [3]: 1.1 °C
- ΔTm [4]: -0.6 °C

Compound: O=C(Nc1ccccc1)c1cc([N+](=O)[O-])ccc1Cl
- ΔTm [1]: 3.9 °C
